# Screening results (PubChem BioAssay)
# RAD54 branch: inhibitors of human RAD54 branch migration; AID 602329; RAD54 Holliday junction branch migration, FAM/BHQ fluorescence; Q92698; actives 0.14% (n = 360,000); inhibition, % at 10.4 µM;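 active means mean normalized replicate activity at least 40 and at least half of replicates scoring 40 or more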;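 further: 0% = median of neutral control wells and 100% = median of positive control wells; inhibitors cause a drop in the FAM fluorescence signal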
# S100A4 inh HTS: S100A4-myosin IIA interaction inhibition. actives 0.14% (n = 360,000). AID 652163. P26447. S100A4/TAMRA-MyoIIA peptide fluorescence polarization. inhibition, % at 10.7 µM;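 active means mean inhibition of at least 70% across replicates, with every replicate also reaching that level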
#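 incubation = readout 5 min after mixing, signal stable up to 60 min | system = S100A4 monomer protein | buffer or medium = HEPES pH 7.2 with CaCl2, KCl, NaCl, DTT, Triton | benchmarks = neutral control DMSO, positive control TFP | also added = fluorescent myosin IIA peptide, 5 nM | compound dosing = one concentration per compound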
# dFosB act: mouse delta FosB homodimer activation. P13346. activation, % at 25 µM. purified delta FosB, TAMRA-CDK5 oligo fluorescence polarization; percent of positive-control signal above neutral wells. actives 0.99% (n = 340,000);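 active means mean activation above about 17%, with every replicate also reaching it, limit read from the data, passing the limit was not always enough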
# RAD52 anneal inh: inhibitors of human RAD52 DNA annealing; recombinant RAD52 DNA annealing, FRET fluorescence; AID 651710; actives 0.46% (n = 360,000); inhibition, % at 18.7 µM; P43351;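 active means every replicate showing at least 50% inhibition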
# AF4-AF9 inh: blocks AF4 peptide binding to human AF9; AlphaScreen, biotin-AF4 peptide binding to FLAG-AF9; inhibition, % at 10 µM; actives 0.47% (n = 350,000);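 active means every replicate reaching a set inhibition limit, whatever the replicate mean, cut at about 25% in these data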;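 further: 0% = plate neutral control median and 100% = total signal loss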
# DNA binder FP: binds DNA, flagging false RAD52 inhibitor hits; shares compounds with RAD52 anneal inh; Salmon sperm DNA/acridine orange FP displacement, DNA binding; AC50, µM; actives 8% (n = 1,000);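 active means fitted half-maximal concentration for signal loss at or below twice the highest dose tested, in every separate run, actives reach about 64 µM in these data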
# Active calls of the source: *; i = inactive; ? = inconclusive; nt = no result given. Only some compounds are listed: those with a hit (about 1.5% of all), similar ones and a draw of the others.
SMILES,RAD54 branch,S100A4 inh HTS,dFosB act,RAD52 anneal inh,AF4-AF9 inh,DNA binder FP
Cc1noc(C)c1S(=O)(=O)Nc1cccc2c1O[C@@H](CN(C)C(=O)NC1CCCCC1)[C@@H](C)CN([C@H](C)CO)C2=O,-5,-43,nt,-32,-1,nt
O=C(C1CCCC1)N1CC2(C1)[C@@H](c1ccccc1)[C@@H](CO)N2C(=O)NC1CCCC1,nt,25,nt,5,-1,nt
COc1ccc(/C=C2\SC(=S)N(CCCC(=O)Nc3ccc(O)cc3)C2=O)cc1,-9,0,-5,-20,nt,nt
O=C1CN(S(=O)(=O)Cc2ccccc2)C[C@H]2[C@@H](c3ccc(C#CCC4CCCC4)cc3)[C@@H](CO)N12,nt,2,nt,-15,-2,nt
Cc1ccc(C)n1-c1nnc(N2CCC(C(=O)N3CCN(C)CC3)CC2)s1,0,0,-6,56*,5,i
COc1ccc(/C=N/N2CCN(c3ccccc3OC)CC2)cc1OC,0,nt,-7,nt,nt,nt
CN1CCN(c2ccc(Cl)cc2NC(=O)CCN2C(=O)c3ccccc3C2=O)CC1,nt,-1,-1,83*,24,i
COc1cccc(-c2ccc([C@@H]3[C@H]4CN(CC5CCOCC5)CCCCN4[C@H]3CO)cc2)c1,1,-30,nt,42,5,nt
CN(C)c1cccc2cccc(N(C)C)c12,-4,-2,-1,93*,nt,i
CCN1CCN(Cc2ccc(NC(=O)c3ccc(C)c(NC(=O)c4csc(-c5ccncc5)n4)c3)cc2C(F)(F)F)CC1,13,1,-24,75*,18,i
CN(C)CCN(C(=O)c1ccc2c(c1)OCCO2)c1nc2cc3c(cc2s1)OCO3,34,-2,0,0,10,nt
CN1CCN(C(=O)c2ccccc2NC(=O)CCN2C(=O)c3ccccc3C2=O)CC1,3,nt,2,nt,nt,nt
C=CCNc1nc(NCc2cccc(OC)c2)c2sc(-c3ccccc3)cc2n1,-3,-6,nt,83*,0,i
COc1ccc2c3c([nH]c2c1)C(C)N(CCC(=O)NN)CC3 (stereo unspecified),27,-2,-4,79*,10,i
Cc1cccc2sc(N(CCCN(C)C)C(=O)COc3ccc(Cl)cc3)nc12,nt,2,-95,50*,16,i
O=C(N[C@H]1CC[C@H](CC(=O)N2CCOCC2)O[C@@H]1CO)c1ccccn1,-3,-6,nt,12,0,nt
COC(=O)C[C@H]1CC[C@@H]2[C@@H](COc3ccc(NC(=O)Nc4cccc(F)c4)cc3C(=O)N2C)O1,8,-2,nt,-14,3,nt
NCCCC[C@H](NC(=O)C1CCNCC1)c1nnc([C@@H](N)Cc2ccc(O)cc2)o1,11,-1,-1,74*,15,i
C#CCOCCOCCOCCNc1nc(N2CCN(C(=O)[C@H](CCCCN)n3cc(CN)nn3)CC2)nc(N2CCN(C(=O)[C@H](CO)n3cc([C@@H](N)C(C)C)nn3)CC2)n1,-39,2,0,60*,nt,i
C[C@H](CO)N1C[C@H](C)[C@@H](CN(C)Cc2ccc(C(=O)Nc3ccccc3N)cc2)Oc2ccc(NC(=O)Cn3cnnn3)cc2CC1=O,-5,6,nt,-11,0,nt
O=C(C[C@@H]1CC[C@H]2[C@@H](COC[C@@H](O)CN2Cc2ccncc2)O1)NCC1CC1,6,4,nt,-10,-2,nt
CCN(CC)CCCNc1nc2ccccc2c2[nH]c3ccc(OC)cc3c12,nt,4,78*,105*,?,6.5µM*
OC(CON=C1c2ccccc2-c2ccccc21)CN1CCNCC1 (stereo unspecified),72*,-1,-20,70*,13,i
Cn1cnc(S(=O)(=O)N2CCCCN3[C@H](CO)[C@@H](c4ccc(C5=CCCC5)cc4)[C@H]3C2)c1,-7,62,nt,22,-4,nt
COc1cccc(-c2ccc3c(c2)O[C@H](CN(C)Cc2cncnc2)[C@H](C)CN([C@@H](C)CO)S3(=O)=O)c1,-2,15,nt,13,1,nt
Oc1cccc(CN2CCOCC2)c1O,-7,1,-6,-6,-2,nt
COc1cc(OC)cc(C2=Cc3ccccc3C(CC(C)=O)N2c2ccc(C#CC3(N)CCCCC3)cc2)c1 (stereo unspecified),nt,0,nt,91*,12,i
CN(C)CCCNC(=O)/C(=C\c1ccc(-c2ccc(Br)cc2)o1)NC(=O)c1ccccc1,?,1,14,62*,29*,i
CSc1nc(NCCCN(C)C)c2c3c(sc2n1)CN(C)CC3,nt,-2,nt,77*,4,i
CCCCCC[N+](C)(C)CC/C=C1/c2ccccc2Sc2ccc(Cl)cc21,nt,-2,-3,63*,22,i
